From PubChem
A selection: hits, their analogues and other compounds. The true share with any hit is near 1.1%.
miR122 inh = inhibitors of miR-122 in Huh7 cells; Huh7 miR-122 Renilla luciferase sensor, 48 h; neutral wells = 0, positive control = 100; activation (reporter increase), % at 12.5 µM; 340,000 tested, 0.3% active; AID 602342;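 active = mean replicate activation score at least 90 and every replicate individually at or above 90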;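 note: higher luciferase means less miR-122 activity so hits act as miR-122 inhibitors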
CAL PDZ FP-1 = CAL PDZ (human) peptide binding inhibition; Q9HD26; purified CAL PDZ, TMR-peptide fluorescence polarization, 1 h; inhibition, % at 24.9 µM; 300,000 tested, 0.92% active;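 active = mean inhibition of at least 30% with at least half of replicates also reaching 30%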
LANA DNA inh = blocks KSHV LANA C-terminal domain binding to DNA; inhibition, % at 9 µM; AID 504423; MBP-C-LANA/FAM-LBS DNA binding, fluorescence polarization; 340,000 tested, 0.078% active;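 active = highest replicate inhibition at or above 60% at 9 µM, even if other replicates fall short; inactive = all replicates below 60% inhibition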
CAL PDZ FP-2 = blocks peptide binding to human CAL PDZ domain; AID 504414; Q9HD26; purified CAL PDZ, TMR-peptide fluorescence polarization, 1 h; inhibition, % at 20 µM; 330,000 tested, 0.02% active;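 active = highest replicate inhibition of at least 40%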
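Test system: tagged CAL PDZ domain / Buffer or medium: sodium phosphate/NaCl buffer pH 7.4 with TCEP, IgG, Thesit / Reagent: TMR-labelled reporter peptide T*-PRC34 bound in PDZ groove / Compound dosing: single point, 20 µM / Schedule: 1 h incubation at room temperature before polarization reading / Technique: fluorescence polarization (mP) / Benchmarks: unlabelled peptide, DMSO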
Keap1 Nrf2 FP = inhibitors of human Keap1-Nrf2 protein-protein interaction; Q14145; Keap1 Kelch-Nrf2 peptide fluorescence polarization, 1536-well; inhibition, % at 9.4 µM; 340,000 tested, 0.15% active; in the data active = inhibition above about 12%;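 note: human Keap1 Kelch domain with fluorescein labeled Nrf2 9mer peptide probe; higher means more block of Keap1 binding to Nrf2 peptide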
Target sequence (Q14145 whole entry, looked up, the tested form may be a part): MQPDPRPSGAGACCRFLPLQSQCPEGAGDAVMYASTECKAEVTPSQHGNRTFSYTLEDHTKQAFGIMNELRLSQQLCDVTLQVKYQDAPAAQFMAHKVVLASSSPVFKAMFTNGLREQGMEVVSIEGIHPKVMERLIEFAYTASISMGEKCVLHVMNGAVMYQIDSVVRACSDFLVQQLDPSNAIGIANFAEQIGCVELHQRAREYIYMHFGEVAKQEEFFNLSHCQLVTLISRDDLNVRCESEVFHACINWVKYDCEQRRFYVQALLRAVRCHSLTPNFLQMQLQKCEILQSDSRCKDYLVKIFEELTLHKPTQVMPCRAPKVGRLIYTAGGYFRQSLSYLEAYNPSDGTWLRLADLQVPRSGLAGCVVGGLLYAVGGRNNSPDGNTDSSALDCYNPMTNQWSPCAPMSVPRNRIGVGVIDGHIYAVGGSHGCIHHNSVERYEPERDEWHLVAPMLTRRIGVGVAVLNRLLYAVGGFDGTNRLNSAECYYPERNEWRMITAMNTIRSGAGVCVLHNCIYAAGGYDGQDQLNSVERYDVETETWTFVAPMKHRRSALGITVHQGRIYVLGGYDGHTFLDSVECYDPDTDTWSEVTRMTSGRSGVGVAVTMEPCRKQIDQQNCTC
Numbers stand for hits; i = inactive; nt = no result shown; + = active, no number; [ ] = dose if it differs, or a comment.

SMILES	miR122 inh	CAL PDZ FP-1	LANA DNA inh	CAL PDZ FP-2	Keap1 Nrf2 FP
COc1ccc(C2CC(c3ccc(Cl)cc3)Nc3nc(NC(=O)c4ccco4)nn32)cc1 (configuration not stated)	i	i	i	i	i
C[C@@H]1CN([C@H](C)CO)C(=O)c2cccc(NS(=O)(=O)c3cccs3)c2O[C@H]1CN(C)Cc1ccc(C(F)(F)F)cc1	264.3[16.7 µM]	nt	nt	nt	nt
CCC(=O)N[C@H]1C=C[C@H](CC(=O)NCc2ccc(OC)cc2)O[C@H]1CO	i	nt	nt	nt	nt
Cc1nn(C)c(C)c1S(=O)(=O)NCc1cccs1	109	nt	i	i	i
COc1ccc(C2C(C(=O)N3CCOCC3)CCC(=O)N2c2ccc(OC)cc2)cc1 (configuration not stated)	i	108.2	i	i	i
Cc1c(NC2(C#N)CCCC2)c(=O)n(-c2ccccc2)n1C	nt	78.3	i	i	i
COc1ccccc1-[n+]1c(C)cc(/C=C2\Sc3ccccc3N2C)cc1C	i	52.7	i	i	i
CCc1nnc(NS(=O)(=O)c2ccc(NC(=O)c3ccccc3)cc2)s1	i	i	i	i	i
CCn1nc(C(=O)Nc2ccc(S(=O)(=O)Nc3nccs3)cc2)c2ccccc2c1=O	93	i	i	nt	i
C=C(C)CNC(=S)N/N=C/C1=CCC2CC1C2(C)C (configuration not stated)	nt	49	i	i	i
CCN1[C@@H]2c3cccc(=O)n3C[C@@H]2[C@@H](CO)[C@@H]1C(=O)N1CCc2ccccc2C1	i	nt	nt	nt	nt
CN(C)c1c([N+](=O)[O-])cc(N2C(=O)C=CC2=O)cc1[N+](=O)[O-]	i	37	i	i	i
COC(=O)CCC(=O)N1CCOCCOCCOCC1	nt	40	i	i	i
COc1cc2c(cc1OC)C(c1ccc(Br)cc1)NCC2 (configuration not stated)	i	nt	nt	nt	nt
O=[N+]([O-])/C(=C\Nc1ccccc1Cl)S(=O)(=O)c1ccccc1	i	i	i	i	i
c1ccc(CNc2nnnn2-c2ccccc2)cc1	127.6	i	i	i	i
Cc1noc(C)c1S(=O)(=O)Nc1ccc2c(c1)C(=O)N([C@@H](C)CO)C[C@H](C)[C@@H](CN(C)S(=O)(=O)c1c(C)noc1C)OCCCC[C@H](C)O2	i	nt	nt	nt	nt
Oc1cccc2ccc(/C=C/c3ccccc3Br)nc12	i	59	i	i	i
C[C@H]1CN([C@@H](C)CO)C(=O)c2cc(Br)cnc2O[C@H]1CN(C)C(=O)Nc1ccccc1	i	nt	nt	nt	nt
COc1cc(NC(=O)C2CCCN(S(=O)(=O)c3cccc4nsnc34)C2)cc(OC)c1 (configuration not stated)	i	57.8	i	i	i
Cc1cccc(C(=O)Nc2ccn(C)n2)c1	nt	55	i	i	i
CCOc1cc(S(=O)(=O)NCCc2ccccc2C)c(OCC)cc1-n1cnnn1	126	i	i	i	i
O=C(NCCCO)c1ccc2nc(-c3ccco3)c(-c3ccco3)nc2c1	i	i	68.2	i	i
Cc1ccc2c(c1)C(=C(C#N)C#N)CCN2	nt	38.7	i	i	i
Cc1ccc2[nH]c(O)c(N=NC(=O)c3ccc(NS(=O)(=O)c4cccs4)cc3)c2c1	i	i	i	i	i
SMILES	miR122 inh	CAL PDZ FP-1	LANA DNA inh	CAL PDZ FP-2	Keap1 Nrf2 FP
C=CCn1cnnc1SCC(=O)N(C)CC1COc2ccccc2O1 (configuration not stated)	i	48	i	i	i
Cc1sc2ncnc(N3CCC(C(=O)NNC(=O)COc4ccccc4Cl)CC3)c2c1C	i	nt	i	i	i
CCCCNC(=O)N(O)C1N(/N=C/c2ccco2)C(=S)SC1(C)C (configuration not stated)	nt	i	i	i	i
C[C@@H]1CN([C@H](C)CO)C(=O)c2cccc(NC(=O)Nc3cccc4ccccc34)c2O[C@@H]1CN(C)S(=O)(=O)c1cccs1	i	nt	nt	nt	nt
O=C(OC1C2CCC1C1CN(CCc3ccccc3)CC12)c1ccccc1 (configuration not stated)	nt	40.6	i	i	i
C=CCNC(=O)/C(C#N)=C/c1cn(-c2ccccc2)nc1-c1ccc(OC)c([N+](=O)[O-])c1	147.3	nt	i	i	i
Cc1nnc(SCC(=O)NC(C)(C)C)n1NCc1ccc(Cl)cc1	nt	i	i	i	i
CCC(C)(C)NC(=O)CN(Cc1cccs1)C(=O)CCC(=O)Nc1nccs1	nt	i	i	i	i
CCCNC(=O)C[C@H]1CC[C@@H]2[C@H](COc3ccc(NC(=O)NCC)cc3C(=O)N2C)O1	i	nt	nt	nt	nt
Cc1nnc(SCC(=O)NC(C)(C)C)n1NCc1ccc(N(C)C)cc1	i	74	i	i	i
COc1ccc(OC)c(C(C[N+](=O)[O-])c2c(C)cc3ccccn23)c1 (configuration not stated)	i	48	i	i	i
Cc1cc(=O)n2nc(N3CCC(C(=O)NCc4ccccc4Cl)CC3)sc2n1	i	i	i	i	i
COc1ccccc1N(CC(=O)N1CCCCC1C)S(=O)(=O)c1ccc(Cl)cc1 (configuration not stated)	128.3	nt	nt	nt	nt
O=C(O)Cc1c[nH]c2ccccc12	i	i	i	i	i
Cc1ccc(/C=N\NC(=O)c2ccc(Cn3cc(Br)c([N+](=O)[O-])n3)o2)o1	nt	i	i	i	i
Cc1ccc(CN2C(=O)C(C)(C)Oc3ccc(C(=O)N4CCCCC4)cc32)cc1	318	i	i	nt	i
O=C(CSc1nnc(-c2ccccc2F)n1C1CCCCC1)N1CCCC1	i	i	i	i	i
CCSc1nnc(NC(=O)CN2C(=O)NC3(CCCC3)C2=O)s1	nt	78.1	i	i	i
CCC(CC)NC(=O)c1n[nH]c(=O)c2ccccc12	i	i	i	i	i
OC[C@H]1O[C@@H](n2cnc3c(Nc4ccccc4)ncnc32)[C@H](O)[C@@H]1O	i	i	i	i	i
C[C@@H]1CN([C@H](C)CO)C(=O)c2cc(NS(=O)(=O)c3ccccc3)ccc2O[C@@H](C)CCCCO[C@@H]1CN(C)C(=O)c1ccccc1	i	nt	nt	nt	nt
CC(=O)Nc1sc(NC(=O)c2ccc(C)cc2)nc1-c1cccs1	i	73	i	nt	i
N#C/C(=C(/O)c1ccccc1F)c1nc2cc(C(F)(F)F)ccc2s1	nt	i	i	i	i
CC(=O)OCCn1c(C)[n+](CCOC(C)=O)c2cc(Cl)c(Cl)cc21	nt	i	i	i	i
C[C@@H]1CN([C@H](C)CO)C(=O)c2cc(NC(=O)Cc3ccccc3)ccc2O[C@@H](C)CCCCO[C@@H]1CN(C)C	i	nt	nt	nt	nt
